The record followed here is ChEMBL document CHEMBL4130454, “Anchimerically Activatable Antiviral ProTides” (ACS Med Chem Lett, 2017).

Series [1] can be described thus: Cytotoxicity against African green monkey Vero cells assessed as decrease in cell viability after 72 hrs by neutral red dye uptake assay. Format: cell-based. Particulars: chlorocebus sabaeus. Put shortly: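 Vero cells were exposed to a range of compound concentrations for 72 h. Viability was read by Neutral Red dye uptake, six replicates.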
The subject of series [2] is dengue virus type 2. As to the kind of experiment: Antiviral activity against Dengue virus 2 prototype 16681 infected in African green monkey Vero cells assessed as inhibition of viral RNA replication at 100 uM after 72 hrs in presence of 100 uM of HINT1 inhibitor […] by qPCR method. It counts as functional, organism-based. In a few lines:
(§1)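 Vero cells infected with DENV-2 (moi = 0.2), then treated with 100 μM compound, alone or together with 100 μM TrpGc (HINT1 inhibitor). After 72 h, supernatant RNA was extracted and viral progeny quantified by DENV-2-specific qPCR. Replication is expressed as percentage of the untreated infected control. Mean of four independent experiments.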
Background: In qPCR the cycle at which signal appears reflects the starting amount.

Series [3] has as its system dengue virus type 2. Kind of series: Antiviral activity against Dengue virus 2 prototype 16681 infected in African green monkey Vero cells assessed as inhibition of viral RNA replication at 100 uM after 72 hrs by qPCR method. It counts as functional, organism-based. In a few lines: as §1
Series [4] deals with dengue virus type 2. Kind of series: Antiviral activity against Dengue virus 2 prototype 16681 infected in Vero cells assessed as inhibition of virus induced cytopathic effect by plaque assay. Particulars: prototype 16681, Vero. Background: Cytopathic effects are the visible damage that an infection or toxin causes in cultured cells.
The subject of series [5] is dengue virus type 2. Kind of series: Antiviral activity against Dengue virus 2 New Guinea assessed as inhibition of virus induced cytopathic effect by neutral red dye uptake assay. Format: functional, organism-based.
The nature of series [6]: Drug metabolism assessed as half life for ((2R,3R,4R,5R)-5-(2-amino-6-oxo-1,6-dihydro-9H-purin-9-yl)-3,4-dihydroxy-4-methyltetrahydrofuran-2-yl)methyl hydrogen (2-(1H-indol-3-yl)ethyl)phosphoramidate formation in HEPES buffer at pH 7.4 by RP-HPLC analysis. It counts as physicochemical. In a few lines: (§2)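 Diester prodrug incubated at 37 °C in 20 mM HEPES buffer, pH 7.4 or pH 2.0. Removal of the 2-(methylthio)ethyl group, giving the monoester phosphoramidate, was followed over time by reversed-phase HPLC. The half-life was derived from the conversion time course.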

Series [7] can be described thus: Drug metabolism assessed as half life for ((2R,3R,4R,5R)-5-(2-amino-6-oxo-1,6-dihydro-9H-purin-9-yl)-3,4-dihydroxy-4-methyltetrahydrofuran-2-yl)methyl hydrogen (2-(1H-indol-3-yl)ethyl)phosphoramidate formation in HEPES buffer at pH 2 by RP-HPLC analysis. Format: physicochemical. In a few lines: as §2

Usually CC50 stands for the concentration at which the toxic effect on the cells reaches its halfway point. One may read the IC50 as the point on the concentration scale where inhibition reaches its midpoint. Usually EC50 stands for the concentration needed to bring the measured effect to its halfway point.

Structures are written as SMILES. Activity calls are given as the source filed them. The calls are words filed in the database; no cut-off is given here.

Turning to `C[C@@]1(O)[C@H](O)[C@@H](COP(=O)(O)NCCc2c[nH]c3ccccc23)O[C@H]1n1cnc2c(=O)[nH]c(N)nc21`, in series [1], the CC50 at 72 h is greater than 200 µM. Besides, the inhibition entry with dengue virus type 2 [2] is “inactive”. Also, the inhibition result with dengue virus type 2 [3] was “Active”. In the series on dengue virus type 2 [4], the IC50 amounted to 6.84 µM.
As for `C[C@@]1(O)[C@H](O)[C@@H](CO)O[C@H]1n1cnc2c(N)ncnc21`, in the series with dengue virus type 2 [5], the EC50 amounted to 4 µM.
Turning to `C[C@@]1(O)[C@H](O)[C@@H](CO)O[C@H]1n1cnc2c(=O)[nH]c(N)nc21` [2'-B-METHYL-GUANOSINE], the CC50 at 72 h in series [1] is greater than 200 µM. Also, in the series on dengue virus type 2 [5], the EC50 was 13.6 µM. Further, the IC50 in the series on dengue virus type 2 [4] was determined as 8.14 µM.
As for `CSCCOP(=O)(NCCc1c[nH]c2ccccc12)OC[C@H]1O[C@@H](n2cnc3c(=O)[nH]c(N)nc32)[C@](C)(O)[C@@H]1O` (some centres undefined), the CC50 at 72 h in series [1] was greater than 200 µM. Besides, the t1/2 in series [6] stood at 4.5 h; in series [7] it was 3.78 h. The inhibition entry in the series on dengue virus type 2 [2] is “inactive”. Further, in the series on dengue virus type 2 [3], the inhibition result is “Active”. For the same molecule, the IC50 in the series with dengue virus type 2 [4] turned out to be 1.59 µM.
